Compounds with a hit are over-represented: about 1.1% of the library has one in this group of screens.
Furin inhibitor – blocks human furin protease activity. 0.061% of 220,000 active. purified furin, fluorogenic substrate cleavage. P09958. inhibition, % at 20 µM or 30 µM; in the data active = inhibition above about 25%
Target sequence (P09958 108-714 limits assumed): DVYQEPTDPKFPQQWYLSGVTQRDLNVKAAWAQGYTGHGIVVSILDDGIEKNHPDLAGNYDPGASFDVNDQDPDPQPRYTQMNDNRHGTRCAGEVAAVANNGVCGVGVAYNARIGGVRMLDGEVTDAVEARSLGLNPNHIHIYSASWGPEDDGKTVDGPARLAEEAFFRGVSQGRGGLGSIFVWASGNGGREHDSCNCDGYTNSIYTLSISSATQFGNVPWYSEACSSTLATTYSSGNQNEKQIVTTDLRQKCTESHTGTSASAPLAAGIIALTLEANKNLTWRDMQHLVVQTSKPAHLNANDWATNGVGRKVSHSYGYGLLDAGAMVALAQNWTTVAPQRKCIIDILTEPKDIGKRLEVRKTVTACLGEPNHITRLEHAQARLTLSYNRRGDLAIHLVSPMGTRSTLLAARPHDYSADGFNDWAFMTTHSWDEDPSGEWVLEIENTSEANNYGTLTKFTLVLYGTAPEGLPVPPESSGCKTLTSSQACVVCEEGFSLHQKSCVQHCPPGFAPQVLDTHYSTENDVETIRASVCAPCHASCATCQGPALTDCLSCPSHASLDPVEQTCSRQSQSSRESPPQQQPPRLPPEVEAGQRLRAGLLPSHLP
m-calpain inh – inhibitors of pig calpain II. purified calpain II, fluorogenic peptide substrate, 30 min. inhibition, % at 16 µM. 0.37% of 220,000 active. AID 1236;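 active = inhibition above about 50%, limit read from the data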
RBBP9 inh – human RBBP9 hydrolase inhibition; inhibition, % at 7.94 µM; 0.2% of 220,000 active; recombinant RBBP9, FP-Rh probe fluorescence polarization;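 active = inhibition above the campaign mean of all tested compounds plus 3 SD, cut at about 14% in these data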;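 also: plate controls were DMSO wells with RBBP9 for no effect and wells lacking RBBP9 protein for full effect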
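Test system: recombinant human RBBP9. Quantity: 2.5 µM RBBP9 dispensing solution, before mixing. Detection: FP readout at 525/598 nm. Reagent: Serine-hydrolase probe FP-Rh, 375 nM pre-mixing. Measure: % inhibition. Control set: DMSO-treated enzyme wells and wells lacking RBBP9. Buffer or medium: Tris-NaCl-Pluronic buffer, pH 8.0. Times: preincubation 30 min plus labeling 45 min at 25 °C.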
p47phox inh – inhibitors of human p47phox binding; P14598; p47phox/p22phox peptide binding, fluorescence polarization, 2 h; inhibition, % at 24.7 µM; 0.53% of 220,000 active;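 active = inhibition above about 30%, limit read from the data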;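 also: 0% = p47phox with labelled peptide and 100% = labelled peptide alone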
An asterisk follows results filed as active; i = inactive; x = no result shown; ! = a repeat was not active.

SMILES	Furin inhibitor	m-calpain inh	RBBP9 inh	p47phox inh
C(/C=C/c1ccccc1)=N/N1CCN(c2ccccc2)CC1	-15.0	-21.6	-4.7	-10.5
C=CCn1cc(C(=O)OCC)c(=O)c2cc(F)c(F)cc21	-23.0	-3.4	-3.6	0.2
O=C(NC1CCCCC1)C(c1ccc(F)cc1)N(Cc1ccccc1)C(=O)CN1C(=O)c2ccccc2S1(=O)=O (stereo not drawn)	-8.3	26.6	-9.6	-14.3
CC1(C)CC(=O)C(C=Nc2cccc(/N=C/C3=C(O)CC(C)(C)CC3=O)n2)=C(O)C1	-1.4	-37.7	3.1	0.8
CCCc1nn2c(=O)c(C(c3ccc(C)cc3)c3c(O)nc4sc(CCC)nn4c3=O)c(O)nc2s1	-8.1	19.3	-3.9	148.6*
O=C(N/N=C/c1cc2cc3c(cc2nc1Cl)OCO3)c1ccncc1	-18.9	-154.6	4.7	-11.0
O=[N+]([O-])c1ccc2c(c1)N([O-])C1(CCCCC1)[N+]2=O	-9.0	-29.7	7.8	12.0
Cc1ccc(C(C(=O)NC(C)(C)C)N(Cc2cccs2)C(=O)c2ccc3c(c2)OCCO3)cc1 (stereo not drawn)	-13.4	9.4	-2.4	51.7*
CCCCCCCCCCCCCCCCn1cc[n+](C)c1	-8.7	54.0*!	-7.4	102.4*
COc1ccccc1NS(=O)(=O)c1cc(NC(=O)c2ccncc2)ccc1N1CCCC1	-34.0	-64.5	-2.1	-16.2
O=c1[nH][nH]c2c(N=Cc3ccccc3O)ccc(F)c12	-15.3	-16.0	4.2	133.9*
Cc1ccc(-n2c(CSc3nc(C)cc(C)n3)nnc2SCC(=O)Nc2nccs2)cc1	-24.5	0.2	-5.1	36.3*
CCOC(=O)CCn1c2nc(C)cc(C)c2c(=O)n1-c1ccccc1	-37.5	i	-6.7	33.9*
Nc1ccccc1N=Cc1ccc(-c2cccc(Cl)c2)o1	-9.5	-173.5	-21.3	-16.4
COC(=O)CSc1nc2sc3c(c2c(=O)[nH]1)CCC3	-13.1	0.7	-5.8	76.5*
Cc1ccc(-c2csc(NC(=S)NC(=O)c3ccco3)n2)cc1	-26.6	57.4*	-4.6	-4.3
CC1=Nc2cccc3cccc(c23)N1	12.3	26.4	4.8	157.5*
O=C1c2cccc3cccc(c23)C(=O)N1OS(=O)(=O)c1ccc(Br)cc1	-10.9	-141.4	-4.8	-34.4
Cc1ccc(-c2nnc(-n3ncc(C#N)c3N)c3ccccc23)cc1C	-18.4	0.9	-5.3	42.0*
COc1ccc(-c2nnc(-c3cc4c(ccc5ccccc54)oc3=O)o2)cc1	-19.2	-25.3	0.7	31.6*
C/C(=N\NC(=O)c1ccc([N+](=O)[O-])c(C)c1)c1ccccc1Cl	-13.1	2.8	-3.6	2.6
Cc1ccc(Sc2ncccc2COC(=O)NC(C)C)cc1	-4.5	22.2	-4.6	-3.5
Cc1cc2cc3c(cc2nc1SCC(=O)N1c2ccccc2CC1C)OCO3 (stereo not drawn)	-4.6	-15.0	-3.0	-65.5
COc1ccc(/C=N/OCC(=O)Nn2c(C)nc3ccccc3c2=O)cc1	-21.2	-2.2	-6.8	10.3
CCN(CC)c1ccc(N=Cc2cc(Br)ccc2O)cc1	-20.6	-26.4	5.8	-39.1
SMILES	Furin inhibitor	m-calpain inh	RBBP9 inh	p47phox inh
Cc1ccc(CNc2nc(Cl)c(C#N)s2)cc1	-23.2	75.6*	-2.6	5.4
CCSc1ccccc1C(=O)Nc1nncs1	26.7*	22.0	-1.5	-4.1
Cn1c(N)c(S(=O)(=O)N2CCN(c3ccccc3)CC2)c(=O)n(C)c1=O	-18.7	-34.5	1.5	-0.9
COc1cc2c(cc1OC)CN(C(=S)NC(=O)c1ccccc1)CC2	-13.1	26.7	-5.8	31.0*
O=[N+]([O-])c1cnccc1Nc1cccc(F)c1	-21.5	-1.1	-8.7	-3.4
Cc1cc(C)n2nc(SCc3nnc(SCc4ccccc4Cl)s3)nc2n1	-2.5	50.1*	5.0	2.0
O=C1C(=O)N(CC2CCCO2)C(c2ccccc2[N+](=O)[O-])/C1=C(/O)c1ccccc1 (stereo not drawn)	-26.7	3.3	0.1	-2.6
Cc1cccc(OCCC(=O)Nc2ccc(C)c(S(=O)(=O)N3CCCCC3)c2)c1	-16.5	55.1*	-15.8	-12.8
Cc1ccc2oc(Nc3nc(-c4ccccc4)cc(=O)[nH]3)nc2c1	-20.6	-1.1	-5.1	45.3*
Cn1c(SCC(=O)Nc2cccnc2)nnc1-c1ccccc1F	-23.4	-16.7	-0.3	-3.0
O=C(c1ccc(Cl)c([N+](=O)[O-])c1)N1CCN(c2ccccn2)CC1	-19.0	6.6	-4.4	-3.8
COc1ccc(-n2c(=O)c3ccccc3n(Cc3cccc(C)c3)c2=O)cc1OC	-20.8	-27.9	0.3	-1.7
COc1ccc(NC(=O)COC(=O)C23CC4CC(CC(Cl)(C4)C2)C3)c(OC)c1	-22.1	20.9	-5.8	15.4
CCOc1ccc(-n2c(SCC(=O)N3CCc4ccccc43)nnc2-c2c[nH]c3ccccc23)cc1	-11.7	7.2	-10.3	47.7*
O=C(CC1Nc2ccccc2NC1=O)c1ccccc1 (stereo not drawn)	-23.9	-9.9	-2.5	-66.3
CCOC(=O)C1(CC2CCCCO2)CCN(C(=O)NCc2ccccc2)CC1 (stereo not drawn)	-20.0	-16.1	-3.8	6.3
Cc1[nH]n(-c2ccccc2)c(=S)c1C=Nc1cccc([N+](=O)[O-])c1	-12.0	27.9	-9.5	89.0*
COc1ccc(-n2c(CNc3ccc(C)cc3)nnc2SCC(=O)Nc2nc(-c3ccccc3)cs2)cc1	-14.0	68.5*	-9.2	-11.8
CCOC(=O)C1CCCN(C(=S)Nc2ccc(OC)cc2)C1 (stereo not drawn)	-22.1	26.7	-8.0	-5.5
COc1ccc(-c2ccc([C@H]3[C@@H]4C=CCC[C@@]4(C)C(=O)N3Cc3ccccc3)c(F)c2)cc1	-19.9	41.1	x	9.1
Cc1ccc(S(=O)(=O)N2N=C3CCCCC3C2(O)C(F)(F)F)cc1 (stereo not drawn)	2.4	26.1	-4.7	-1.4
COc1ccc(CC(=O)O/N=C(\N)Cc2ccc(OC)c(OC)c2)cc1	-4.3	1.4	5.1	-2.6
Cc1c(NC(=S)Nc2ccc(Cl)cc2)c(=O)n(-c2ccccc2)n1C	-9.7	6.6	-5.3	-6.3
COc1ccc(N2CCN(C(=O)CN(c3cccc(Br)c3)S(C)(=O)=O)CC2)cc1	-18.1	7.1	-3.8	-6.2
Cc1ccccc1C(=O)Nc1nncs1	-17.3	-4.2	-9.1	3.1
SMILES	Furin inhibitor	m-calpain inh	RBBP9 inh	p47phox inh
Cc1ccc(NS(=O)(=O)c2cc(C(=O)N(C)C)ccc2C)cc1C	-23.8	-11.6	4.6	2.3
CCOc1cc(CNc2ccc(O)cc2)cc(Br)c1OCc1ccccc1F	-17.1	73.3*	2.8	6.7
Cc1c(O)ccc(C(=O)CN2C(=O)c3ccccc3C2=O)c1O	-15.5	78.3*	-2.9	-13.3
Cc1ccc(NC(=O)CN2C(=O)/C(=C3\SC(=S)N(C4CCS(=O)(=O)C4)C3=O)c3ccccc32)cc1 (stereo not drawn)	-13.1	66.9*	-4.3	76.4*
C[N+]1(CC(=O)Nc2ccccc2Cl)CCN(C(=O)c2cccs2)CC1	-14.4	-5.7	-0.7	93.6*
CCCCSc1nnc(-c2ccc(C)cc2)c2ccccc12	12.3	52.5*	-7.2	-8.5
Nn1c(SCc2nc3ccccn3c2Br)nnc1-c1cccnc1	-22.2	-7.5	-6.1	56.6*
CCc1ccc(/C=C(\Cl)c2nc3cc(Cl)ccc3c(=O)[nH]2)cc1	-10.7	-35.9	3.3	-8.0
O=C(CCSCCc1ccccn1)Nc1cccc([N+](=O)[O-])c1	-23.9	-17.0	0.6	6.1
O=C(Nc1ccc(-c2csc(Nc3ccccc3)n2)cc1)c1cc([N+](=O)[O-])cc(C(F)(F)F)c1	-25.4	-31.4	x	35.0*

Screening data from PubChem BioAssay.
